According to article PMC2821697 (Bioorganic & medicinal chemistry, 2009):

Assays:
A549 (human lung cancer) = test: Cell growth inhibition assay; format: cell-based; conditions: A549, 72 h, read-out: ED50 against A549
How it was run: (§1)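 Trypsinized cells were seeded in 96-well plates, then exposed 72 h to test compound from DMSO-diluted stock. Cells were TCA-fixed, stained with 0.4% SRB for 10 min, and dye solubilized in trizma base; A515. ED50 is the concentration halving net protein increase, mean ± SEM of ≥2 independent determinations.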

[1] = test system: KB (nasopharyngeal carcinoma); test: Cell growth inhibition assay; format: cell-based; conditions: Homo sapiens, 72 h, read-out: ED50 against KB
How it was run: as §1

[2] = test system: MDA-MB-231 (estrogen receptor negative breast cancer); test: Cell growth inhibition assay; format: cell-based; conditions: Homo sapiens, MDA-MB-231, 72 h, read-out: ED50 against MDA-MB-231
How it was run: as §1

DU145 (prostate cancer) = test: Cell growth inhibition assay; format: cell-based; conditions: Homo sapiens, DU-145, 72 h, read-out: ED50 against DU145
[3] = test system: SK-BR-3 (HER2 over-expressing breast cancer); test: Cell growth inhibition assay; format: cell-based, human; conditions: for ED50 against SK-BR-3: mean ED50+SEM, 2 or more independent tests, SRB, 72 h; for cancer cell line selectivity: fold more potent against SK-BR-3 compared with other cancer cell lines tested: SK-BR-3 versus six additional tested cancer cell lines
How it was run: as §1

[4] = test system: SK-BR-3 breast cancer cell line; test: MTT assay, SK-BR-3; format: cell-based, human; conditions: 72 h, single experiment
[5] = test system: MCF10A normal breast cell line; test: MTT assay, MCF10A normal breast cell line; format: cell-based; conditions: 72 h, single experiment
How it was run: (§2)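 184A1 and MCF10A were from ATCC. Cells were seeded at 5000/well in the recommended growth medium and incubated overnight. Test compound dissolved in DMSO was then added, followed by 72 h at 37 °C, 5% CO2. MTT reagent was added for 2 h, and formazan was read at OD 570. Data are mean and standard deviation of replicates from a single experiment.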

[6] = test system: 184A1 normal breast cell line; test: MTT assay, 184A1 normal breast cell line; format: cell-based; conditions: 72 h, single experiment
How it was run: as §2

Row | Compound | IC50 [1] [µM] | ED50 against SK-BR-3 [3] [µM] | cancer cell line selectivity: fold more potent against SK-BR-3 compared with other cancer cell lines tested [3] | also measured
1 | Cc1cccc2c1ccc1c3occ(C)c3c(=O)oc21 [Compound 1, Neo-tanshinlactone] | > 37.9 |  |  | IC50 (A549 (human lung cancer)): 54.2 ± 3.4 µM; IC50 [2]: 37.9 ± 1.4 µM; IC50 (DU145 (prostate cancer)): 58.3 ± 2 µM
2 | Cc1cccc(-c2cc3occ(C)c3c(=O)o2)c1 [Compound 10, 3-Methyl-6-m-tolyl-4H-furo[3,2-c]pyran-4-one] |  | 1.50 ± 0.04 |  | 
3 | CCOc1cccc(-c2cc3occ(C)c3c(=O)o2)c1 [Compound 12, 6-(3-Ethoxyphenyl)-3-methyl-4H-furo[3,2-c]pyran-4-one] |  | 0.67 ± 0.03 |  | 

Further lines, with some results ahead:

Row | IC50 [1] [µM] | Compound | ED50 against SK-BR-3 [3] [µM] | cancer cell line selectivity: fold more potent against SK-BR-3 compared with other cancer cell lines tested [3] | also measured
4 | > 78.1 | COc1cccc(-c2cc3occ(C)c3c(=O)o2)c1 [Compound 11, 6-(3-Methoxyphenyl)-3-methyl-4H-furo[3,2-c]pyran-4-one] |  |  | 
5 | > 69.9 | COc1cc(OC)cc(-c2cc3occ(C)c3c(=O)o2)c1 [Compound 25, 6-(3,5-Dimethoxyphenyl)-3-methyl-4H-furo[3,2-c]pyran-4-one] | 0.28 ± 0.01 | 100- to 250 fold | interpolated ED50 against SK-BR-3 [4]: 1.0 µM; interpolated ED50 against MCF10A [5]: > 35.0 µM; interpolated ED50 against 184A1 [6]: 16.8 µM; potency against SK-BR-3 relative to 1 ([3]; ED50 compared with neo-tanshinlactone (1)): approximately threefold
6 | > 63.3 | COc1cc(-c2cc3occ(C)c3c(=O)o2)cc(OC)c1OC [Compound 27, 3-Methyl-6-(3,4,5-trimethoxyphenyl)-4H-furo[3,2-c]pyran-4-one] | 0.44 ± 0.01 | 100- to 250 fold | 
